In PMC3361572 (Chemistry & biology, 2012):

Experiments:
MAGL = molecular target: T1, MAGL (Mus musculus, UniProt O35678); assay: competitive ABPP, mouse brain membrane proteome; assay type: biochemical
T1 sequence (O35678 1-303): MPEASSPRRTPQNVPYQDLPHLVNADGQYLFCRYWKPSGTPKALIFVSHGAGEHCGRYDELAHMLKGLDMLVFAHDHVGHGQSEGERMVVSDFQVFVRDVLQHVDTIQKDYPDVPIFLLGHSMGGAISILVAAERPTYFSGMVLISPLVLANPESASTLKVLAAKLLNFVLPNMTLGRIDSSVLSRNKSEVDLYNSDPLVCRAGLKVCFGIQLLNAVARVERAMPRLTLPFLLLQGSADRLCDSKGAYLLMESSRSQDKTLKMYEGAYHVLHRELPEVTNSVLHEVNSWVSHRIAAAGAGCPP

[1] = test system: brain 2-AG, AA, AEA, PEA, OEA; assay: brain lipid profile of inhibitor-treated mice; assay type: in vivo, mouse
[2] = test system: other rat brain serine hydrolases; assay: competitive ABPP, rat brain proteome, other serine hydrolases; assay type: biochemical
Procedure, shortened: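 Rat brain proteome was preincubated with test compound, then labelled with the serine hydrolase-directed probe FP-rhodamine. Proteins were separated by SDS-PAGE and scanned by in-gel fluorescence. Inhibition of individual serine hydrolases was scored as reduced probe labelling.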

ABHD6 = molecular target: T2, ABHD6 (Rattus norvegicus, UniProt Q5XI64); assay: competitive ABPP of brain from KML29-treated rats; assay type: in vivo; conditions: Wistar rats, 1–40 mg kg^−1 i.p., 4 h
T2 sequence (Q5XI64 1-337): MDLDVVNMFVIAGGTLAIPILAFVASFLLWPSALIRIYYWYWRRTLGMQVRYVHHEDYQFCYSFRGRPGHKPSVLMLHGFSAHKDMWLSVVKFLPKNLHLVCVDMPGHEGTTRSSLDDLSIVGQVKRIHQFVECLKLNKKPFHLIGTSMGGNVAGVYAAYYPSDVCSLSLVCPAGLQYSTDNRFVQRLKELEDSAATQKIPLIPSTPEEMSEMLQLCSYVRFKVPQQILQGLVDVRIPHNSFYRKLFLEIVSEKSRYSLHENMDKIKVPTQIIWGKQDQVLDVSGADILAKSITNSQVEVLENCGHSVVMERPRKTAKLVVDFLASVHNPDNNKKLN
Procedure, shortened: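 Wistar rats were injected i.p. with the test compound (1–40 mg kg−1) or vehicle. Vehicle was saline:emulphor:ethanol 18:1:1, with prolonged sonication and mild heating to dissolve. Rats were killed at 4 h. Brain, liver, lung and spleen proteomes were labelled with FP-Rh, separated by SDS-PAGE and scanned for in-gel fluorescence. Inhibition was scored as reduced probe labelling. n = 3 rats/group.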

hFAAH [3] = molecular target: T3, hFAAH (Homo sapiens, UniProt O00519); assay: substrate hydrolysis assay; assay type: biochemical
T3 sequence (O00519 1-579): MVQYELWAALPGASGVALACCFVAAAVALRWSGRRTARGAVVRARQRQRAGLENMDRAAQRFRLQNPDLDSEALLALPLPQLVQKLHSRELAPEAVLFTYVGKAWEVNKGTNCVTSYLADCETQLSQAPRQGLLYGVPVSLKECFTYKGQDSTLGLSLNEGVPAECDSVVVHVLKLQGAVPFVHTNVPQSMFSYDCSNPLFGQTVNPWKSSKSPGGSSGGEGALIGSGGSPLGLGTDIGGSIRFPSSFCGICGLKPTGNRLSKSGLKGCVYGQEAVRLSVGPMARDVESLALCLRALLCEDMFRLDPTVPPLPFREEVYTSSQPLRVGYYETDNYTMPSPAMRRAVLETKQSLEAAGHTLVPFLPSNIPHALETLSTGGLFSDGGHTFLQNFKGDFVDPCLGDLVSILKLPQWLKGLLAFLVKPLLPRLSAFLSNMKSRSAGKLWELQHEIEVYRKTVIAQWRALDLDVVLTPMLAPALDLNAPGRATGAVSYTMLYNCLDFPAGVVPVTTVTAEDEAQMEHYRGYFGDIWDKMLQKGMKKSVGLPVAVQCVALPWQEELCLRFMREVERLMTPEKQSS

FAAH = molecular target: T4, FAAH (Mus musculus, UniProt O08914); assay: AEA substrate assay in mouse brain proteomes; assay type: biochemical
T4 sequence (O08914 1-579): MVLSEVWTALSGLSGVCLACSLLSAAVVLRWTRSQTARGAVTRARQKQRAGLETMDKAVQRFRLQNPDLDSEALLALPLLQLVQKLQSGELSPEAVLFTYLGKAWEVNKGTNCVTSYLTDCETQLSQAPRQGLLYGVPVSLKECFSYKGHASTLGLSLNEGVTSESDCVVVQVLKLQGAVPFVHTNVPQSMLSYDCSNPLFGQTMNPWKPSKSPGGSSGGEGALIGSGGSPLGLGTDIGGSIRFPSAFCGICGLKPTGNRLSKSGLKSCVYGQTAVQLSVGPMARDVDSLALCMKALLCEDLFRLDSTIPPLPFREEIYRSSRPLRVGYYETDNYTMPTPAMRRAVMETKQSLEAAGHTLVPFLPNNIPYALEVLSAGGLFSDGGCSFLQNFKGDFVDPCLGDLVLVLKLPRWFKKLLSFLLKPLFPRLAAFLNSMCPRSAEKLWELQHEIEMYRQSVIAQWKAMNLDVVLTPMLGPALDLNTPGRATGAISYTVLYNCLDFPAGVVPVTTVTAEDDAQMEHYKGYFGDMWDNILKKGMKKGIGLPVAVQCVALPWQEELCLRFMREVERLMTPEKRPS
Procedure, shortened: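 Mouse brain proteome was treated with test compound. FAAH activity was read as hydrolysis of AEA substrate. Data are means ± SEM of three independent experiments.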

hFAAH [4] = molecular target: T3, hFAAH; assay: competitive ABPP, proteomes of transiently transfected HEK293T cells; assay type: biochemical

O=C(OC(C(F)(F)F)C(F)(F)F)N1CCC(C(O)(c2ccc3c(c2)OCO3)c2ccc3c(c2)OCO3)CC1 [KML29]
selectivity for MAGL relative to ABHD6 (MAGL; mouse brain proteome, competitive ABPP): greater than 100 fold | inhibitor concentrations with selective inhibition of MAGL (MAGL; mouse brain serine hydrolase activities, full ABPP gel): ≤ 1 µM | brain 2-AG and NAE levels, chronic dosing ([1]; 40 mg kg^−1 p.o., six days): selectively raise 2-AG, but not NAE levels | peak increase in brain 2-AG over vehicle controls ([1]; 20 and 40 mg kg^−1 p.o., 4 h): ~ 10 fold | brain levels of AEA, PEA and OEA ([1]; all tested doses p.o., 4 h): unaltered | change in brain 2-AG ([1]; doses as low as 5 mg kg^−1 p.o., 4 h): significant elevations | change in brain arachidonic acid (AA) ([1]; p.o., 4 h, concomitant with 2-AG elevations): significant reductions | time of maximal elevations of 2-AG and reductions of AA in brain ([1]; single oral dose 20 mg kg^−1): 1 h | brain AEA levels during time course ([1]; single oral dose 20 mg kg^−1, 24 h period): unaltered | additional off-target reactivity with other rat brain serine hydrolases [2]: did not detect any additional off-target reactivity | cross-reactivity with brain ABHD6 (ABHD6): without any detectable cross-reactivity | AEA hydrolysis by hFAAH (hFAAH [3]): undiminished AEA hydrolysis up to 50 μM | effect on AEA hydrolysis (FAAH): did not affect AEA hydrolysis at any concentration tested | cross-reactivity with hFAAH (competitive ABPP) (hFAAH [4]; lysates of HEK293T cells transfected with hFAAH): no-detectable cross-reactivity with hFAAH | IC50 (hFAAH [4]; read-out: IC50 (95% CI), human FAAH, competitive ABPP, transfected HEK293T cell proteome): > 50 µM
